Myeloid diff MLP = induction of myeloid progenitor differentiation, primary screen, cell-based, flow cytometry, MLPCN library | ER-HoxA9 myeloid progenitors, lysozyme-GFP differentiation | calls only at 10 µM | actives 1% (n = 360,000) | AID 624256, 2012;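 active means normalized GFP-positive differentiation at or above the plate's own cutoff, the solvent-only control mean plus 3 SD; inconclusive means no clear call, values can overlap the other calls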;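 further: cells exposed to compound for four days before flow analysis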
CSN inh = inhibitors of CSN-mediated cullin deneddylation, primary screen, biochemical, fluorescence polarization, uHTS. COP9 signalosome complex subunit 5 (Homo sapiens), Q92905. Purified CSN, SCF-Nedd8-OG deneddylation. inhibition, % at 12.5 µM. actives 0.38% (n = 360,000). AID 651999, 2013;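 active means pattern-corrected inhibition above about 35%, with an unprinted fluorescence ratio check between 0.5 and 1.5, limit read from the data, passing the limit was not always enough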;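 further: 0% = enzyme with substrate and 100% = substrate without enzyme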
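assay system = purified human Csn5 enzyme expressed in HEK293T cells | amount = 0.24 nM enzyme | buffer or medium = Tris/NaCl/DTT buffer, pH 7.5 | reagent = 10 nM SCFSkp2-Nedd8OG | compound = one concentration, 12.5 µM, 0.25% DMSO | times = 90 min reaction at room temperature | signal = FP | read-out basis = % inhibition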
Rpn11 inh = Rpn11 (PSMD14) deubiquitinase inhibitors, primary screen, biochemical, fluorescence polarization, uHTS | human 26S proteasome, Ub4-pepOG fluorescence polarization; 20S core pre-blocked with epoxomicin | AID 588493, 2011 | actives 0.59% (n = 360,000) | inhibition, % at 20 µM;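 active means inhibition at 20 µM, scaled to each plate's controls, above about 33%, limit read from the data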
Target sequence (O00487 whole entry, looked up): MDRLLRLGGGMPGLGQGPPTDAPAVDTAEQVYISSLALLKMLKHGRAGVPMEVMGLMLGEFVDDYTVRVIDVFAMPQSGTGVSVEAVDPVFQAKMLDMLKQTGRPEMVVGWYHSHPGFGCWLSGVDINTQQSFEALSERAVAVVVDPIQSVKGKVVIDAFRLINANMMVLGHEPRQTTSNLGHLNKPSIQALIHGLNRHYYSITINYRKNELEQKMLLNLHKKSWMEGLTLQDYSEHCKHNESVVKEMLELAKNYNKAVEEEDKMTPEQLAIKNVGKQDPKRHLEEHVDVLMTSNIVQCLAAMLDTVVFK
HNF4A DNA FP = change in binding of human HNF4A to DNA, primary screen, biochemical, fluorescence polarization, FITC-DNA | AID 1224865, 2016 | activity change, % at 10 µM | 1 h | actives 0.3% (n = 360,000) | Hepatocyte nuclear factor 4-alpha (Homo sapiens), P41235; in the data active means activity change above about 30%, passing the limit was not always enough
TPT1 inh = Candida albicans TPT1 enzyme inhibitors, primary screen, biochemical, fluorescence polarization; tRNA 2'-phosphotransferase TPT1 (Candida albicans SC5314); recombinant caTPT1, FP RNA substrate dephosphorylation; inhibition, % at 5 µM; actives 0.81% (n = 300,000); AID 1962, 2009;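 active means inhibition above the mean of all tested compounds plus 3 SD, set per screening campaign, cut at about 24% in these data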;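 further: plate controls were DMSO alone for no effect and ferristatin control at 100 nM for full effect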
caTPT1 confirm = Candida albicans TPT1 inhibitors, confirmation, biochemical, fluorescence polarization, triplicate; inhibition, % at 5 µM; recombinant caTPT1, RNase T1 coupled; actives 74% (n = 2,400); shares compounds with TPT1 inh; AID 2149, 2009;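 active means inhibition above the primary screen limit, the mean inhibition of all tested compounds plus 3 SD, cut at about 25% in these data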
RNase T1 counter = RNase T1 inhibitors, counter-screen for TPT1 inhibitor project, biochemical, fluorescence polarization. shares compounds with TPT1 inh. RNase T1 cleavage, 1536-well. inhibition, % at 5 µM. actives 83% (n = 2,400);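 active means inhibition above the solvent-only control well mean plus 3 SD, limit set per screening run, cut at about 23% in these data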;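 further: plate controls were DMSO wells with enzyme for no effect and wells without RNase T1 for full effect; inhibitors block cleavage so intact labeled substrate keeps polarization high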
Target sequence (P00651 whole entry, looked up): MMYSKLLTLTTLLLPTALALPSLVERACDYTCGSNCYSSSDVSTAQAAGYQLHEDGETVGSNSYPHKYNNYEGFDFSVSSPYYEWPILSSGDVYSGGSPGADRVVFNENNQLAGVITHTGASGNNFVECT
* = called active by the depositor; i = inactive; ? = inconclusive; nt = no result shown; + = active, no number. An excerpt weighted towards active compounds, which were near 2.3% of everything screened.

SMILES	Myeloid diff MLP	CSN inh	Rpn11 inh	HNF4A DNA FP	TPT1 inh	caTPT1 confirm	RNase T1 counter
O=C1O[C@@H](c2ccccc2)C[C@@H](O)[C@H](O)CCCc2ccccc21	i	-5	nt	-6	nt	nt	nt
COc1ccc(-c2nc(/C=C3\C(C)=Nc4ccccc43)c(O)o2)cc1	i	4	nt	24	95*	106*	112*
CCOC(=O)Cn1cnc2sc3c(c2c1=O)CCC3	i	4	2	0	36*	15	23*
CCCCCCCC/C=C\CCCCCCCC(=O)NCCO	?	-7	-6	2	0	nt	nt
CCC(=O)N1Cc2cc(C(=O)Nc3nccs3)nc(-c3cccc(-c4ccccc4OC)c3)c2[C@@H]1CCO	i	-1	nt	2	nt	nt	nt
O=[N+]([O-])c1ccc(-c2ccc(/C=N/Nc3nc(NCc4ccccc4)nc(N4CCOCC4)n3)o2)cc1	+	25	nt	36	87*	89*	93*
CSCCC(C(=O)NC(C)(C)C)n1c(-c2ccc(C)cc2)nc2ccccc21 (stereo unspecified)	i	1	nt	9	nt	nt	nt
O=C(NCCCN1CCOCC1)NC1CCCCC1	i	4	0	-4	-6	nt	nt
COc1ccc(NC(=O)C2(C)CCN2Cc2cccc(OC)c2F)cc1OC (stereo unspecified)	i	5	4	1	nt	nt	nt
CCOC(=O)[C@]12CCC=C1N(Cc1cccc3ccccc13)C(=O)[C@H](CC(=O)NCC1CCCCC1)C2	i	2	nt	5	nt	nt	nt
COCCNC(=O)C1(C)CCN(C(=O)Cc2ccc(OC)c(OC)c2)C1 (stereo unspecified)	i	4	-2	1	nt	nt	nt
C/C(=N/NC(N)=S)c1cc2ccc(O)cc2oc1=O	+	71	nt	86	25*	90*	97*
NC(=O)c1c(NC(=O)C2c3ccccc3Oc3ccccc32)sc2c1CCCCC2	i	18	39	-5	27*	14	22*
CCCN1C(=O)/C(=C/C=C2\N(CC)c3ccccc3C2(C)C)SC1=S	+	-31	nt	-52	178*	138*	125*
COC(=O)c1[nH]c2cc(C)ccc2c1NC(=O)CN1CCN(c2ccccc2OC)CC1	i	-2	-2	2	3	nt	nt
CN1CCc2c(sc3nc(NN)n(Cc4ccccc4)c(=O)c23)C1	i	11	39	22	38*	46*	54*
CC(C(=O)O)N1C(=O)/C(=C/c2cccn2C)SC1=S (stereo unspecified)	i	48*	nt	85*	96*	105*	118*
COc1ccc(CCN2CC(C(=O)NCc3nc(C)c(C)s3)CCC2=O)cc1 (stereo unspecified)	i	0	-12	1	0	nt	nt
CC1=Nc2ccc(C)cc2/C1=C/c1c(N)n2nc(CC(=O)N3CCOCC3)sc2nc1=O	i	14	34	10	35*	24	36*
N#CC1=C(N)SC(N)=C(C#N)C1c1cccc(Oc2ccccc2)c1	i	39	nt	136	111*	54*	69*
COc1ccc(NC(=O)c2cc(S(=O)(=O)Nc3ccc(OC)cc3)cs2)cc1	i	-5	0	1	47*	5	7
COc1cc(/C=C(\C#N)C(=O)Nc2cccc(C(=O)O)c2)ccc1OCc1ccc(C)cc1	i	4	6	-1	1	nt	nt
COc1cc(/C=C2\CC/C(=C\c3ccc(OCCO)c(OC)c3)C2=O)ccc1OCCO	i	34	nt	12	107*	114*	113*
CCOC(=O)c1nn(-c2ccc(Cl)cc2Cl)c(=N)c(C#N)c1C	nt	nt	nt	nt	95*	81*	87*
COc1ccc(NC(=O)C2(C)CCCN(C(C)C)C2)cc1F (stereo unspecified)	i	0	-6	-5	nt	nt	nt
SMILES	Myeloid diff MLP	CSN inh	Rpn11 inh	HNF4A DNA FP	TPT1 inh	caTPT1 confirm	RNase T1 counter
N#Cc1ccsc1NC(=O)COC(=O)C1=NNC(=O)CC1	i	7	2	-7	nt	nt	nt
Cn1ccnc1SCC(=O)c1cc2ccccc2o1	i	5	38	15	61*	29*	41*
O=C1NC(c2ccco2)Nc2sc3c(c21)CCN(Cc1ccccc1)C3 (stereo unspecified)	i	22	nt	5	53*	53*	62*
CCn1c(CC(=O)Nc2ccccc2)n[nH]c1=S	i	-8	0	-1	1	nt	nt
COc1ccc(C)c(-n2c(=O)n(Cc3ccccc3)c(=O)c3[nH]cnc32)c1	i	-3	1	7	-1	nt	nt
O=[N+]([O-])c1ccc(N/N=C/c2ccccc2)c(F)c1	i	3	16	12	27*	44*	54*
CCNC(=O)C1CCCN(C(=O)c2ccc3c(c2)CCO3)CC1 (stereo unspecified)	i	-2	-6	-1	nt	nt	nt
Cc1ccc(C(=O)NNC(=O)CCCN2C(=O)/C(=C/c3ccccc3Cl)SC2=S)cc1	i	5	4	5	38*	7	12
C=CCNC(=S)Nc1ccccc1	i	1	4	1	1	nt	nt
Cc1cc(C(=O)OCC(=O)c2ccc(Br)s2)c(C)o1	nt	nt	nt	nt	30*	6	10
CSc1ccc(CN2CCN(C(=O)CC(C)C)CC2)cc1	i	1	0	-4	26*	7	12
O=[N+]([O-])c1ccc(COc2ccc(CN3CCCC3)cc2)cc1	i	-4	5	3	nt	nt	nt
CCOc1ccccc1C(=O)Nc1nccs1	i	4	4	-3	27*	11	13
CCC1(CC)NC(=O)N(CC(=O)Nc2sc3c(c2C(N)=O)CCC3)C1=O	i	41*	20	3	28*	37*	48*
O=C(Nc1cc(S(=O)(=O)N2CCOCC2)ccc1N1CCOCC1)c1ccc([N+](=O)[O-])s1	i	-1	-4	2	nt	nt	nt
CC1C/C(=C/c2cccn2C)C(=O)/C(=C/c2cccn2C)C1 (stereo unspecified)	i	-67	nt	91	191*	187*	170*
